Here are results for five molecules from ChEMBL document CHEMBL1154421, “In vitro suppression of K65R reverse transcriptase-mediated tenofovir- and adefovir-5'-diphosphate resistance conferred by the boranophosphonate derivatives” (Antimicrob Agents Chemother, 2007).

Assay [1] concerns Human immunodeficiency virus type 1 reverse transcriptase (Human immunodeficiency virus 1), Q72547 [K65R]. The experiment in a line: Binding affinity to HIV1 recombinant reverse transcriptase p66/p51 K65R mutant assessed as ratio of catalytic rate constant to Kd for dATP to drug by gel electrophoresis. In a few lines:
(§1)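 Pre-steady-state single-nucleotide incorporation, rapid quench over 10 ms to 30 s. Primer is a 5'-32P-labelled 21-mer annealed to a 31-mer DNA template. Products resolved on 14% acrylamide/8 M urea gels and phosphorimaged. kpol and Kd fitted to a hyperbola.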

Assay [2] deals with Human immunodeficiency virus 1. Briefly: Inhibition of HIV1 […] reverse transcriptase p66/p51 R72A mutant DNA polymerase activity assessed as formation of terminated DNA products. As to conditions: concentration not given here. In a few lines: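 Polymerization rate gel assay with WT or R72A RT (50 nM) and 25 nM 5'-labelled oligo(dA)21 annealed to poly(rU)31, in RT buffer at 37°C. Extension followed over the first seconds with dATP or analogues. Products separated by denaturing gel electrophoresis and autoradiographed.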

Assay [3] concerns the target T1, Human immunodeficiency virus type 1 reverse transcriptase (Human immunodeficiency virus 1, UniProt Q72547, K65R). The experiment in a line: Inhibition of HIV1 reverse transcriptase p66/p51 K65R mutant expressed in Escherichia coli using calf thymus DNA substrate. In a few lines: (§2)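 Recombinant p66/p51 RT, coexpressed with HIV-1 protease in E. coli, affinity-purified and active-site titrated. Reactions used 10 nM RT, 250 µg/ml activated calf thymus DNA and 5 µM each dNTP with [3H]dATP (100 µCi/mmol), run for 15 min across increasing inhibitor. Samples spotted in duplicate on DE81 discs, washed in 0.3 M ammonium formate pH 8.0 and ethanol, then scintillation counted. IC50 averaged from at least three independent experiments.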

Assay [4] addresses T2, Human immunodeficiency virus type 1 reverse transcriptase (Human immunodeficiency virus 1, UniProt Q72547). The experiment in a line: Binding affinity to HIV1 wild type reverse transcriptase p66/p51 expressed in Escherichia coli assessed as incorporation of drug to DNA by gel electrophoresis. In a few lines: as §1
Assay [5] relates to Human immunodeficiency virus 1. Briefly: Ratio of IC50 for HIV1 reverse transcriptase p66/p51 K65R mutant to IC50 for HIV1 wild type reverse transcriptase. In a few lines:
as §2

The target in assay [6] is Human immunodeficiency virus type 1 reverse transcriptase (Human immunodeficiency virus 1) (UniProt Q72547). Briefly: Binding affinity to wild type reverse transcriptase assessed as ratio of catalytic rate constant to Kd for incorporation of drug to DNA by gel electrophoresis. In a few lines:
as §1

Assay [7] has as its target T2, Human immunodeficiency virus type 1 reverse transcriptase. Briefly: Inhibition of HIV1 wild type reverse transcriptase p66/p51 expressed in Escherichia coli using calf thymus DNA substrate. In a few lines:
as §2

Assay [8] concerns the target Human immunodeficiency virus type 1 reverse transcriptase (Human immunodeficiency virus 1) (UniProt Q72547). Briefly: Inhibition of HIV1 wild type reverse transcriptase p66/p51 DNA polymerase activity assessed as formation of terminated DNA products. More on the design: concentration or dose not given beside the values. As to conditions: concentration not given here.

Assay [9] shares this target. The experiment in a line: Binding affinity to HIV1 wild type reverse transcriptase p66/p51 assessed as ratio of catalytic rate constant to Kd for dATP to drug by gel electrophoresis. In a few lines: as §1
Assay [10] addresses T1, Human immunodeficiency virus type 1 reverse transcriptase. The experiment in a line: Binding affinity to HIV1 recombinant reverse transcriptase p66/p51 K65R mutant expressed in Escherichia coli assessed as incorporation of drug to DNA by gel electrophoresis. In a few lines:
as §1

Assay [11] concerns Human immunodeficiency virus type 1 reverse transcriptase (Human immunodeficiency virus 1), Q72547 [K65R]. The experiment in a line: Binding affinity to HIV1 recombinant reverse transcriptase p66/p51 K65R mutant expressed in Escherichia coli assessed as ratio of catalytic rate constant to Kd for incorporation of drug to DNA by gel electrophoresis. In a few lines: as §1

As a reminder, the inhibition is the drop in the measured response relative to a control, in per cent. The term IC50 denotes the concentration that inhibits the measured activity by half. For orientation: Kd means a measure of binding affinity in units of concentration. Regarding `BP(=O)(CO[C@H](C)Cn1cnc2c(N)ncnc21)OP(=O)(O)OP(=O)(O)O` (some centres undefined), the Ratio was found to be 10 in assay [1], 0.7 in assay [6], 9.6 in [9] and 0.17 in assay [11]. For the same molecule, the inhibition in assay [2] came out at 45%; in [8] it was 74%. Further, the IC50 in [3] came out at 18 µM; in [7], 14.5 µM. Also, the results for the Kd in [4] and in [10] were 33 µM and 35 µM, respectively. Further, the Ratio IC50 in assay [5] was determined as 1.2.
For `C[C@H](Cn1cnc2c(N)ncnc21)OCP(=O)(O)OP(=O)(O)OP(=O)(O)O`, the Ratio in [1] stood at 97.8; in assay [6], 0.3; in assay [9], 21.9; in assay [11] it was 0.02. For the same molecule, the inhibition in assay [2] is 0.2%; in assay [8], 74%. In addition, the half-inhibitory concentration (IC50) is 170 µM in [3] and 22 µM in assay [7]. Moreover, the values for the Kd in assay [4] and in [10] were 23 µM and 18 µM, respectively. For the same molecule, the Ratio IC50 in assay [5] worked out at 8.
For `Nc1ncnc2c1ncn2CCOCP(=O)(O)OP(=O)(O)OP(=O)(O)O` [ADEFOVIR DIPHOSPHATE], the Ratio in [1] stood at 17.9; in [6], 0.9; in assay [9], 7.7; in [11] it was 0.1. Besides, the inhibition worked out at 1.6% in [2] and 72% in assay [8]. Moreover, the figures for the 50% inhibitory concentration (IC50) in assay [3] and in assay [7] were 52 µM and 8.3 µM, respectively. Besides, the equilibrium dissociation constant (Kd) was 7.9 µM in assay [4] and 7.7 µM in assay [10]. Besides, in [5], the Ratio IC50 was 6.
With `BP(=O)(COCCn1cnc2c(N)ncnc21)OP(=O)(O)OP(=O)(O)O` (centres undefined), the Ratio was 8.8 in assay [1], 0.3 in assay [6], 21.7 in assay [9] and 0.2 in assay [11]. The inhibition in assay [2] worked out at 53%; in assay [8], 69%. In addition, the IC50 in assay [3] stood at 12 µM; in assay [7], 17 µM. For the same molecule, the Kd in assay [4] amounted to 6.5 µM; in assay [10], 7.1 µM. The Ratio IC50 in [5] came to 0.7.
For `Nc1ncnc2c1ncn2[C@H]1C[C@H](O)[C@@H](COP(=O)(O)OP(=O)(O)OP(=O)(O)O)O1`, the dissociation constant (Kd) in assay [4] is 7.5 µM; in [10], 6.9 µM. Besides, the Ratio in assay [6] was 6.7; in assay [11] it was 1.7. The inhibition in [8] amounted to 75%.
